{"source": "paper PMC3583367", "about": "(ACS medicinal chemistry letters, 2013)", "key": {"[1]": {"tested_on": "MDA-MB-231 breast cancer cells", "assay": "Cellular morphological changes under light microscopy", "format": "cell-based, human", "settings": "MDA-MB-231, 48 h, 1 μM, 5 μM and 10 μM"}, "[2]": {"tested_on": "MDA-MB-231 breast cancer cells", "assay": "Annexin V-based flow cytometry apoptosis measurement", "format": "cell-based, human", "settings": "MDA-MB-231, dose-dependent"}, "STAT3": {"tested_on": "STAT3", "assay": "Western blot of total and phosphorylated STAT3 in MDA-MB-231 cells", "format": "cell-based, human", "settings": "MDA-MB-231, 24 h", "summary_of_the_method": "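MDA-MB-231 cells were treated with different doses of test compound for 24 h, then probed by Western blot for total STAT3 and Tyr-705 phospho-STAT3. Bands were quantified by densitometry over three independent experiments, with significance at p < 0.05 and p < 0.01.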"}, "STAT3 promoter activity": {"tested_on": "STAT3 promoter activity", "assay": "STAT3 dual luciferase reporter assay", "format": "cell-based, human", "settings": "24 h pre-treatment", "summary_of_the_method": "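MDA-MB-231 cells were transiently transfected with the pSTAT3-Luc reporter vector and pretreated with test compound at different concentrations for 24 h. STAT3 promoter activity was then read by luciferase.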"}, "[3]": {"tested_on": "human breast and pancreatic cancer cell lines", "assay": "MTS proliferation assays, statements over the cell line panel", "format": "cell-based", "settings": "for antiproliferative activity (in words): MCF-7, MDA-MB-231, AsPC1, Panc-1, MTS assays"}, "caspase-3": {"tested_on": "caspase-3", "assay": "Western blot of cleaved caspase-3 in MDA-MB-231 cells", "format": "cell-based, human", "settings": "MDA-MB-231, Western blot", "summary_of_the_method": "(§1)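 Protein expression in MDA-MB-231 cells was analysed by Western blot after treatment with test compound. Band intensities were quantified by densitometry over three independent experiments, with significance marked at p < 0.05 and p < 0.01.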"}, "[4]": {"tested_on": "MDA-MB-231 xenograft tumors", "assay": "MDA-MB-231 xenograft tumor growth model", "format": "in vivo, mice"}, "cyclin D1": {"tested_on": "cyclin D1", "assay": "Western blot of cyclin D1 in MDA-MB-231 cells", "format": "cell-based, human", "settings": "MDA-MB-231, Western blot", "summary_of_the_method": "as §1"}, "[5]": {"assay": "Signs of toxicity in mice", "format": "in vivo", "settings": "75 mg/kg"}}}
{"molecule": "O=C(Nc1ccc([N+](=O)[O-])cc1Cl)c1cc(Cl)ccc1O", "note": "[Compound 1, niclosamide, reference compound]", "values": [{"measurement": "cell proliferation and apoptosis with cellular morphological changes", "setting": "[1]", "value": "significantly inhibited cell proliferation and induced apoptosis"}, {"measurement": "apoptosis (annexin V, flow cytometry)", "setting": "[2]", "value": "activated apoptosis"}, {"measurement": "phosphorylated STAT3 (p-STAT3) at Tyr-705", "setting": "STAT3", "value": "suppressed"}, {"measurement": "total STAT3 level", "setting": "STAT3", "value": "reduced"}, {"measurement": "STAT3 promoter activity (in words)", "setting": "STAT3 promoter activity; 20 μM, MDA-MB-231", "value": "suppressed"}]}
{"molecule": "O=C(Nc1ccc([N+](=O)[O-])cc1Cl)c1cc(Cl)ccc1OCCF", "note": "[Compound 3]", "values": [{"measurement": "antiproliferative activity (in words)", "setting": "[3]", "value": "no significant effects"}]}
{"molecule": "CN1CCC(Oc2ccc(Cl)cc2C(=O)Nc2ccc([N+](=O)[O-])cc2Cl)CC1", "note": "[Compound 4]", "values": [{"measurement": "fold loss of antiproliferative activity in comparison with analogue 10", "setting": "[3]; vs analogue 10", "value": 10, "unit": "fold"}]}
{"molecule": "O=C(Nc1ccc([N+](=O)[O-])cc1Cl)c1cc(Cl)ccc1OC1CCNCC1", "note": "[Compound 10]", "values": [{"measurement": "cell proliferation and apoptosis with cellular morphological changes", "setting": "[1]", "value": "significantly inhibited cell proliferation and induced apoptosis"}]}
{"molecule": "NCCOc1ccc(Cl)cc1C(=O)Nc1ccc([N+](=O)[O-])cc1Cl", "note": "[Compound 11]", "values": [{"measurement": "cleaved caspase-3", "setting": "caspase-3", "value": "induced"}, {"measurement": "cell proliferation and apoptosis with cellular morphological changes", "setting": "[1]", "value": "significantly inhibited cell proliferation and induced apoptosis"}, {"measurement": "apoptosis (annexin V, flow cytometry)", "setting": "[2]", "value": "activated apoptosis"}, {"measurement": "phosphorylated STAT3 (p-STAT3) at Tyr-705", "setting": "STAT3", "value": "suppressed"}, {"measurement": "total STAT3 level", "setting": "STAT3", "value": "reduced"}, {"measurement": "inhibition of xenograft tumor growth, i.p.", "setting": "[4]; 7.5 mg/kg i.p., compared with 12.5 mg/kg niclosamide", "value": "better effect in inhibiting tumor growth"}, {"measurement": "growth of xenograft tumors, oral administration", "setting": "[4]; 25 mg/kg p.o., more efficacious than niclosamide at 75 mg/kg", "value": "significantly reduced"}, {"measurement": "xenograft tumor growth in vivo (both i.p. & p.o.)", "setting": "[4]; nude mice bearing MDA-MB-231 xenografts", "value": "significantly suppressed"}, {"measurement": "decrease of STAT3 promoter activity", "setting": "STAT3 promoter activity; 10 μM, MDA-MB-231, compared with control", "value": "approximately 32%"}, {"measurement": "cyclin D1", "setting": "cyclin D1", "value": "downregulated"}, {"measurement": "signs of toxicity", "setting": "[5]", "value": "did not show significant signs of toxicity"}]}
{"molecule": "CS(=O)(=O)Nc1ccc(NC(=O)c2cc(Cl)ccc2OC2CCNCC2)c(Cl)c1", "note": "[Compound 19]", "values": [{"measurement": "antiproliferative activity (in words)", "setting": "[3]", "value": "significant loss of the antiproliferative activity"}]}
{"molecule": "CC(=O)Nc1ccc(NC(=O)c2cc(Cl)ccc2OC2CCNCC2)c(Cl)c1", "note": "[Compound 20]", "values": [{"measurement": "antiproliferative activity (in words)", "setting": "[3]", "value": "significant loss of the antiproliferative activity"}]}
